Assay results as given in ChEMBL document CHEMBL4196237, “Heterocoumarins Are Selective Carbonic Anhydrase IX and XII Inhibitors with Cytotoxic Effects against Cancer Cells Lines” (ACS Med Chem Lett, 2018).
The source made the active and inactive calls. No cut-off for these calls is given here.

Key:
Carbonic anhydrase 9 = Carbonic anhydrase 9 (Homo sapiens, UniProt Q16790); experiment: Inhibition of recombinant human carbonic anhydrase 9 incubated 15 mins prior to testing by CO2 hydration based stopped-flow assay
Carbonic anhydrase 1 = Carbonic anhydrase 1 (Homo sapiens, UniProt P00915); experiment: Inhibition of recombinant human carbonic anhydrase 1 incubated 6 h prior to testing by CO2 hydration based stopped-flow assay
Carbonic anhydrase 2 = Carbonic anhydrase 2 (Homo sapiens, UniProt P00918); experiment: Inhibition of recombinant human carbonic anhydrase 2 incubated 6 h prior to testing by CO2 hydration based stopped-flow assay
PC-3 [1] = experiment: Cytotoxicity against human PC3 cells assessed as cell viability at 30 uM after 48 hrs under normoxic conditions by MTT assay relative to control; format: functional; details: PC-3, 48 h, read-out: Activity
Procedure, shortened: (§1)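 PC3 human prostate cancer cells incubated 48 h with compound at a range of concentrations, under normoxia or under hypoxia (1% O2). Viability is expressed relative to control, with significance tested against control at p < 0.05, 0.01 and 0.001.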

MDA-MB-231 [2] = experiment: Cytotoxicity against human MDA-MB-231 cells assessed as reduction in cell viability at 1 to 300 uM after 48 hrs under hypoxic conditions by MTT assay; format: functional, cell-based
MDA-MB-231 [3] = experiment: Cytotoxicity against human MDA-MB-231 cells assessed as reduction in cell viability at 30 uM after 48 hrs under normoxic conditions by MTT assay relative to control; format: functional
PC-3 [4] = experiment: Cytotoxicity against human PC3 cells assessed as cell viability at 30 uM after 48 hrs under hypoxic conditions by MTT assay relative to control; format: functional; details: PC-3, 48 h, read-out: Activity; procedure, shortened: as §1
PC-3 [5] = experiment: Cytotoxicity against human PC3 cells assessed as reduction in cell viability at 1 to 300 uM after 48 hrs under normoxic conditions by MTT assay; format: functional, cell-based; procedure, shortened: as §1
PC-3 [6] = experiment: Cytotoxicity against human PC3 cells assessed as reduction in cell viability at 1 to 300 uM after 48 hrs under hypoxic conditions by MTT assay; format: functional, cell-based; procedure, shortened: as §1
MDA-MB-231 [7] = experiment: Cytotoxicity against human MDA-MB-231 cells assessed as reduction in cell viability at 1 to 300 uM after 48 hrs under normoxic conditions by MTT assay; format: functional, cell-based
Carbonic anhydrase 12 [8] = target: T1, Carbonic anhydrase 12 (Homo sapiens, UniProt O43570); experiment: Inhibition of recombinant human carbonic anhydrase 12 incubated 6 h prior to testing by CO2 hydration based stopped-flow assay
PC-3 [9] = experiment: Cytotoxicity against human PC3 cells assessed as cell viability at 100 to 300 uM after 48 hrs under hypoxic conditions by MTT assay relative to control; format: functional; procedure, shortened: as §1
Carbonic anhydrase 12 [10] = target: T1, Carbonic anhydrase 12; experiment: Inhibition of recombinant human carbonic anhydrase 12 incubated 15 mins prior to testing by CO2 hydration based stopped-flow assay
PC-3 [11] = experiment: Cytotoxicity against human PC3 cells assessed as cell viability at higher concentration after 48 hrs under normoxic conditions by MTT assay relative to control; format: functional; procedure, shortened: as §1
MDA-MB-231 [12] = experiment: Cytotoxicity against human MDA-MB-231 cells assessed as reduction in cell viability at 300 uM after 48 hrs under hypoxic conditions by MTT assay relative to control; format: functional
PC-3 [13] = experiment: Cytotoxicity against human PC3 cells assessed as cell viability at 300 uM after 48 hrs under hypoxic conditions by MTT assay relative to control; format: functional; details: PC-3, 48 h, read-out: Activity; procedure, shortened: as §1
PC-3 [14] = experiment: Cytotoxicity against human PC3 cells assessed as cell viability at 300 uM after 48 hrs under normoxic conditions by MTT assay relative to control; format: functional; details: PC-3, 48 h, read-out: Activity; procedure, shortened: as §1
MDA-MB-231 [15] = experiment: Cytotoxicity against human MDA-MB-231 cells assessed as reduction in cell viability at 300 uM after 48 hrs under normoxic conditions by MTT assay relative to control; format: functional
MDA-MB-231 [16] = experiment: Cytotoxicity against human MDA-MB-231 cells assessed as reduction in cell viability at 30 uM after 48 hrs under hypoxic conditions by MTT assay relative to control; format: functional

T1 sequence (O43570 whole entry): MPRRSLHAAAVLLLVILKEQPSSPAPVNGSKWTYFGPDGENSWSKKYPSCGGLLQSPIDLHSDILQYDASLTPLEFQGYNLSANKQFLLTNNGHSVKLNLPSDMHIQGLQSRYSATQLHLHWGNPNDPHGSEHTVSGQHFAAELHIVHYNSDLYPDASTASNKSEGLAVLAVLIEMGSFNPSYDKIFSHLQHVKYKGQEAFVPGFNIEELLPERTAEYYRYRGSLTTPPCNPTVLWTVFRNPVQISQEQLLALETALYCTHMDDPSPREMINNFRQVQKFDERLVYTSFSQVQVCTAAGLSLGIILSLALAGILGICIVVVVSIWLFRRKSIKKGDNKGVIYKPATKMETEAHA
Carbonic anhydrase 1, sequence (P00915 whole entry): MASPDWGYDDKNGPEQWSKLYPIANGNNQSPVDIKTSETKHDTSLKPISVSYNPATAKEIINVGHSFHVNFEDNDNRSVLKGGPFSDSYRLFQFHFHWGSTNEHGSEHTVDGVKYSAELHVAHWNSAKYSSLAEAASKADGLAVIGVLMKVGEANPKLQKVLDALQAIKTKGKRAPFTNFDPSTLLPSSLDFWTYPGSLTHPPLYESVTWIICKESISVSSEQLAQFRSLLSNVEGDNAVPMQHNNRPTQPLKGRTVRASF

Structure (SMILES) | Ki (Carbonic anhydrase 9) | Ki (Carbonic anhydrase 1) | Ki (Carbonic anhydrase 2) | also measured
O=c1ccc2cccc(Cl)c2[nH]1 | 23 nM | > 10000 nM | > 10000 nM | –
Cc1ccc2[se]c(=S)ccc2c1 | 59.9 nM | > 10000 nM | > 10000 nM | viability at 30 µM (PC-3 [1]): 51%; Activity (MDA-MB-231 [2]): inactive; Activity (MDA-MB-231 [3]): 61%; viability at 30 µM (PC-3 [4]): 79%
O=c1ccc2cccc(F)c2[nH]1 | 58.8 nM | > 10000 nM | > 10000 nM | –
[Se]=c1ccc2ccccc2[nH]1 | 54.4 nM | > 10000 nM | > 10000 nM | Activity (PC-3 [5]): inactive; Activity (PC-3 [6]): inactive; Activity (MDA-MB-231 [2]): inactive; Activity (MDA-MB-231 [7]): inactive
Cn1c(=O)ccc2ccccc21 | 44.6 nM | > 10000 nM | > 10000 nM | Ki (Carbonic anhydrase 12 [8]): 83.5 nM
O=c1ccc2ccccc2[te]1 | 59 nM | > 10000 nM | > 10000 nM | Activity (PC-3 [9]): 38%; Ki (Carbonic anhydrase 12 [10]): 8.2 nM; viability at 30 µM (PC-3 [1]): 54%; Activity (PC-3 [11]): 19%; Activity (MDA-MB-231 [3]): 15.9%; viability at 30 µM (PC-3 [4]): 71%; Activity (MDA-MB-231 [12]): 22%
S=c1ccc2ccccc2[se]1 | 39.5 nM | > 10000 nM | > 10000 nM | –
O=c1ccc2ccccc2[se]1 | 26.3 nM | > 10000 nM | > 10000 nM | viability at 300 µM (PC-3 [13]): 68%; viability at 300 µM (PC-3 [14]): 68%; Activity (MDA-MB-231 [15]): 28%; Activity (MDA-MB-231 [16]): >50%; Activity (MDA-MB-231 [12]): 90%
O=c1ccc2cccc(Br)c2[nH]1 | 23.4 nM | > 10000 nM | > 10000 nM | –
Cc1ccc2[se]c(=O)ccc2c1 | 56.1 nM | > 10000 nM | > 10000 nM | Ki (Carbonic anhydrase 12 [10]): 7.6 nM
Cc1ccc2[nH]c(=O)ccc2c1 | 123 nM | > 10000 nM | > 10000 nM | –
Cn1c(=[Se])ccc2ccccc21 | 172 nM | > 10000 nM | > 10000 nM | Ki (Carbonic anhydrase 12 [10]): 86.4 nM
Oc1ccc2ccccc2n1 | – | > 10000 nM | > 10000 nM | –
